Assay results: ChEMBL document CHEMBL5150051, “Identification and Characterization of a Novel Indoleamine 2,3-Dioxygenase 1 Protein Degrader for Glioblastoma” (J Med Chem, 2022)
Active and inactive are the calls of the source.

Experiments:
[1] = target: T1, Protein cereblon/Indoleamine 2,3-dioxygenase 1 (Homo sapiens, UniProt P14902+Q96SW2); experiment: Protac activity at IDO1/CRBN in IFNgamma-stimulated human GBM43 cells assessed as IDO1 degradation by measuring decrease in protein level measured after 24 hrs by Western blotting analysis; type: cell-based; settings: GBM, dose 0.1-10 µM, DDE = dose-dependent effect
T1 sequence (P14902 whole entry, looked up): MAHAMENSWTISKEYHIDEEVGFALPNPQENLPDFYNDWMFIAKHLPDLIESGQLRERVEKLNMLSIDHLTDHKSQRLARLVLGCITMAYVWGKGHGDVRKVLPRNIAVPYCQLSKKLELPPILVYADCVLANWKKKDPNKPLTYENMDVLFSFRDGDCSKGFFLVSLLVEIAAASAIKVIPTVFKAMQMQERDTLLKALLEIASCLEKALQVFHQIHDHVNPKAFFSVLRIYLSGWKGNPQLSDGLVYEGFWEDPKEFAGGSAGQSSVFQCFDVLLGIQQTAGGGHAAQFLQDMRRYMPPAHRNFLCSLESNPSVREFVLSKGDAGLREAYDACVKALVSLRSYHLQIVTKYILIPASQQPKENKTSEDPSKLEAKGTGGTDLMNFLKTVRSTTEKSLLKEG
T1 sequence (Q96SW2 whole entry, looked up): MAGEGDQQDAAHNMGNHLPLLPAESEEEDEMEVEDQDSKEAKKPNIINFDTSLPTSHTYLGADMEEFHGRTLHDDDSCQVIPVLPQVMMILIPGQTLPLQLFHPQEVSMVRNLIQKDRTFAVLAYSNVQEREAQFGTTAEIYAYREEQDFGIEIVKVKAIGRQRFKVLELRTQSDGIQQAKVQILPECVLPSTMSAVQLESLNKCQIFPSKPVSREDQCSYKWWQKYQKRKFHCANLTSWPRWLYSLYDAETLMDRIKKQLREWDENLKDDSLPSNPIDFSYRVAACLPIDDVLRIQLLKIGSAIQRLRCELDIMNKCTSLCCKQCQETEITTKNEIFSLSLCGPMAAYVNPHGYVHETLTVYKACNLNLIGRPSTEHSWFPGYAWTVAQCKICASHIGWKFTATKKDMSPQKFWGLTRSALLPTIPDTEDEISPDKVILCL
Outline: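 GBM43 cells stimulated with 50 ng/mL human IFNγ for 24 h, then treated across 0.01 to 30 μM for 24 h. IDO1 was quantified by western blot densitometry as percent of IFNγ-induced untreated level. DC50 came from the dose-response curve; n = 3 independent experiments, mean ± SEM.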

[2] = target: T1, Protein cereblon/Indoleamine 2,3-dioxygenase 1; experiment: Protac activity at IDO1/CRBN in IFNgamma-stimulated human CD18 cells assessed as IDO1 degradation by measuring decrease in intracellular protein level measured after 24 hrs by Western blotting analysis; type: cell-based; settings: CD18 cell, DDE = dose-dependent effect
[3] = target: T1, Protein cereblon/Indoleamine 2,3-dioxygenase 1; experiment: Protac activity at IDO1/CRBN in IFNgamma-stimulated human PANC-1 cells assessed as IDO1 degradation by measuring decrease in intracellular protein level measured after 24 hrs by Western blotting analysis; type: cell-based; settings: dose 1-10 µM, DDE = dose-dependent effect
[4] = target: T1, Protein cereblon/Indoleamine 2,3-dioxygenase 1; experiment: Protac activity at IDO1/CRBN in IFNgamma-stimulated human PBMC cells isolated form GBM patient assessed as IDO1 degradation by measuring decrease in intracellular protein level measured after 24 hrs by Western blotting analysis; type: cell-based; settings: DDE = dose-dependent effect
[5] = target: T1, Protein cereblon/Indoleamine 2,3-dioxygenase 1; experiment: Protac activity at CRBN/IDO1-HA expressed in human U87 cells assessed as IDO1 degradation in intracellular cytoplasmic compartment measured at 1 to 10 uM after 24 hrs by Western blotting analysis; type: subcellular; settings: Cytoplasm, dose 1-10 µM
[6] = target: T1, Protein cereblon/Indoleamine 2,3-dioxygenase 1; experiment: Protac activity at CRBN/IDO1 in enzyme-null cDNA transfected in human U87 cells assessed as IDO1 degradation by measuring decrease in protein level measured at 0.1 to 10 uM after 24 hrs by Western blotting analysis; type: cell-based; settings: dose 0.1-10 µM
[7] = target: T1, Protein cereblon/Indoleamine 2,3-dioxygenase 1; experiment: Protac activity at CRBN/IDO1 in IFNgamma-stimulated human GBM43 cells assessed as decrease in kynurenine level measured after 24 hrs by Ehrlich's test; type: cell-based; settings: GBM43 cell, DDE = dose-dependent effect
Outline: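 U87 or GBM43 cells given compound together with 50 ng/mL IFNγ for 24 h. Supernatant kynurenine was measured with Ehrlich's reagent. Cells cultured without IFNγ served as control.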

[8] = target: T1, Protein cereblon/Indoleamine 2,3-dioxygenase 1; experiment: Protac activity at CRBN/IDO1 non-enzyme mediated NF-kappaB signal in IFNgamma-stimulated human MDA-MB-231 cells assessed as decrease in p65 phosphorylation at 0.1 to 10 uM measured after 24 hrs Western blotting assay; type: cell-based; settings: dose 0.1-10 µM
Outline: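 IFNγ-stimulated cells were induced for 24 h, then treated at several concentrations for 24 h. Lysates were western blotted for IDO1, phospho-p65, total p65 and GAPDH.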

[9] = Toxicity in C57BL/6 mouse assessed as mortality at 100 mg/kg, ip treated 5 days/week for 3 weeks; type: organism-based; settings: in vivo, 504 h
[10] = Drug uptake in C57BL/6 mouse liver at 50 mg/kg, ip treated 5 days/week for 3 weeks by LC/MS/MS analysis; type: ADME, organism-based; settings: in vivo, 504 h
Mus musculus = experiment: In vivo Protac activity at IDO1/CRBN in GL261 cells expressing mIDO1 cDNA mouse model assessed as decrease in IDO1 protein level in tumor measured at 25 mg/kg, ip
Ido1/Crbn (Mus musculus) = Ido1/Crbn (Mus musculus) (UniProt P28776+Q8C7D2); experiment: Protac activity at CRBN/IDO1 non-enzyme mediated p65 phosphorylation in mouse GL261 cells expressing IDO1 cDNA measured at 0.1 to 10 uM after 24 hrs by Western blotting analysis; settings: dose 0.1-10 µM
Sequence of Ido1/Crbn (Mus musculus) (P28776 whole entry, looked up): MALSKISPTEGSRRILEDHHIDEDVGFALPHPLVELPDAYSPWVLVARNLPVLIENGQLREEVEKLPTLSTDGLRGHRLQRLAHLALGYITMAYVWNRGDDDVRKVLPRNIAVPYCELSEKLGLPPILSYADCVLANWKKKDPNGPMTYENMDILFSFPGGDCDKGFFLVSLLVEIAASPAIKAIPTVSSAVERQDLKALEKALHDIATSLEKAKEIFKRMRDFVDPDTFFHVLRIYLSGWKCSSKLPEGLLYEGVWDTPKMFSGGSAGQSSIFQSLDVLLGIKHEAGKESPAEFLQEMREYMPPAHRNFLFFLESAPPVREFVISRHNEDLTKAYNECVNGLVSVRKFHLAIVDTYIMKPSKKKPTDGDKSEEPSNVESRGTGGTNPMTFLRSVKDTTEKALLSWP
Sequence of Ido1/Crbn (Mus musculus) (Q8C7D2 whole entry, looked up): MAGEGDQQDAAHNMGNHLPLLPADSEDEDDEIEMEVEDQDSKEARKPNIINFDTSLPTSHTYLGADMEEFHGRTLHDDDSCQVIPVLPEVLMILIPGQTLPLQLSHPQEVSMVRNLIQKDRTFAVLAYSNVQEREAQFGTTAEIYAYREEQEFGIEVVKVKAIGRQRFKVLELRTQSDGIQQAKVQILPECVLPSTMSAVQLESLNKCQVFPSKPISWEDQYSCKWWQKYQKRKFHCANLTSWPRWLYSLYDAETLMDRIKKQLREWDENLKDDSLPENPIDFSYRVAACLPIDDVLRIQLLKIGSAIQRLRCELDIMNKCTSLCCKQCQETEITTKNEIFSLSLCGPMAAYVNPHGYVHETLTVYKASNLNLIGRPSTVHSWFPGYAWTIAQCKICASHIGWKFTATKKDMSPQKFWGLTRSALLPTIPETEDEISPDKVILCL

C[C@@H](C(=O)Nc1ccc(OC2CCN(C(=O)CCOCCOCCNc3cccc4c3C(=O)N(C3CCC(=O)NC3=O)C4=O)CC2)cc1)[C@H]1CC[C@@H](c2ccnc3ccc(F)cc32)CC1 (some centres not stated)
active: Activity [1] Dde | Activity [2] Dde | Activity [3] Dde | Activity [4] Dde | Activity [5] | Activity [6] | inhibition [7] Dde | inhibition [8] | Activity (Mus musculus) | inhibition (Ido1/Crbn (Mus musculus))
Active: Drug uptake [10]
Toxic: Activity [9]
